Many of the other results were omitted from the sample, so hits are more common in it than they were.
T cruzi intra: blocks T. cruzi growth inside host cells. activity score (inhibition), % at 5.01 µM. hit rate 4.9% among 22,000. intracellular Trypanosoma cruzi in host cells, plate reader; in the data active means activity score above about 55%;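 further: parasites and compound incubated about four days before reading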
INS-1E rescue: preserves ATP levels in cytokine-treated INS-1E cells; hit rate 0.1% among 20,000; AID 488910; INS-1E cytokine-induced death, ATP luminescence, 48 h; normalised: neutral wells 0, positive control 100; protection from cytokine-induced ATP loss, % at 10 µM;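 active means mean replicate protection from cytokine-induced ATP loss at least 50% and at least 75% of replicates each reaching 50%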
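Test system: INS-1E rat cells | Quantity: 8000 cells per well | Medium: Phenol-red-free RPMI with 5% fetal bovine serum | Reagent: Cytokine cocktail of IFN-γ, TNF-α and IL-1β | Doses: One compound concentration, pin transfer | Timing: 48 h co-treatment, 10 min post-lysis read | Technique: Luminescent ATP assay (CellTiter-Glo)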
A1 apoptosis 2: A1 inhibition read as caspase activation; caspase activation, % (no concentration beside the values); 24,000 tested, under 10 active; MEF A1-2A-BIM cells, caspase-Glo luminescence, 3 h; percent of clofoctol response, DMSO zero; AID 2465; in the data active means caspase activation above about 5.9%
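system = A1-2A-BIM-expressing MEF cells | quantity = 2500 MEF cells/well | dosing = 50 nL compound per well, pinned | schedule = overnight cell settling, then 3 h compound exposure, 37 °C | signal = luminescence from DEVD-luciferin Caspase-Glo reagent, 1:1 in 50 mM HEPES, 1 h RT | read-out = Caspase-3/7 activation, seen as rise in luminescence signal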
Hits are given with their value; 0 = inactive; - = not tested or not shown.

SMILES	T cruzi intra	INS-1E rescue	A1 apoptosis 2
C[C@H](CO)N1C[C@H](C)[C@@H](CN(C)CC2CCCCC2)Oc2c(NS(=O)(=O)c3cn(C)cn3)cccc2C1=O	0	0	-
O=C(CCCCCC(=O)N/N=C/c1ccc([N+](=O)[O-])s1)NO	64	0	-
C[C@@H]1CN([C@H](C)CO)C(=O)c2cccc(NC(=O)CCCCCC(=O)Nc3ccccc3N)c2O[C@@H]1CN(C)Cc1ccc(Oc2ccccc2)cc1	0	0	0
Cc1ccc(S(=O)(=O)N(C)C[C@@H]2Oc3c(NC(=O)Nc4ccc(C(F)(F)F)cc4)cccc3C(=O)N([C@@H](C)CO)C[C@@H]2C)cc1	0	0	-
C[C@H](CO)N1C[C@H](C)[C@H](CN(C)C(=O)Nc2ccc(F)cc2)Oc2c(NC(=O)Nc3cccc4ccccc34)cccc2C1=O	71	0	0
C[C@@H]1CCCCO[C@@H](CN(C)C(=O)Nc2ccc3c(c2)OCO3)[C@@H](C)CN([C@@H](C)CO)C(=O)c2cc(NC(=O)c3ccccc3)ccc2O1	-	-	0
C[C@H](CO)N1C[C@H](C)[C@H](CN(C)Cc2ccccc2)Oc2ccc(NC(=O)Nc3ccccc3)cc2CC1=O	0	0	0
C[C@@H]1CN([C@H](C)CO)C(=O)Cc2cc(NS(=O)(=O)c3cccs3)ccc2O[C@H]1CN(C)Cc1ccc(C(=O)Nc2ccccc2N)cc1	0	0	-
Cc1cc(C(=O)Nc2cccc3c2O[C@@H](CN(C)CC2CC2)[C@H](C)CN([C@H](C)CO)C3=O)n(C)n1	0	0	0
COC(=O)c1c2oc(c1C(=O)OC)C(=O)N[C@H](Cc1ccccc1)Cn1cc(nn1)[C@H](Cc1ccccc1)NC(=O)N[C@H](CO)CC2	-	-	0
C[C@H](CO)N1C[C@H](C)[C@@H](CN(C)Cc2ccc(C(=O)Nc3ccccc3N)cc2)Oc2c(cccc2N(C)C)C1=O	0	0	0
Cc1ccc(S(=O)(=O)Nc2ccc3c(c2)CC(=O)N([C@@H](C)CO)C[C@H](C)[C@H](CN(C)Cc2ccc(Oc4ccccc4)cc2)O3)cc1	0	0	-
C[C@H](CO)N1C[C@H](C)[C@H](CN(C)C(=O)Nc2ccc(F)cc2)Oc2ncc(C#Cc3ccc(F)cc3)cc2C1=O	0	-	-
C[C@H](CO)N1C[C@H](C)[C@@H](CN(C)Cc2ccc(C(=O)Nc3ccccc3N)cc2)Oc2ccc(N(C)C)cc2CC1=O	-	-	0
O=C(CCCCCCC(=O)Nc1ccccc1O)N/N=C/[C@H](O)[C@@H](O)[C@H](O)[C@H](O)CO[C@H]1O[C@H](CO)[C@H](O)[C@H](O)[C@H]1O	0	0	-
CC(C)NC(=O)Nc1cccc2c1O[C@@H](CN(C)Cc1ccc(Oc3ccccc3)cc1)[C@H](C)CN([C@H](C)CO)C2=O	56.9	0	0
C[C@@H]1CN([C@@H](C)CO)C(=O)c2cc(NS(=O)(=O)c3ccc(Cl)cc3)ccc2O[C@H]1CN(C)CC1CC1	0	0	0
COc1ccc(S(=O)(=O)N(C)C[C@@H]2Oc3c(NC(=O)Nc4ccc(C(F)(F)F)cc4)cccc3C(=O)N([C@@H](C)CO)C[C@@H]2C)cc1	61	0	0
C[C@H](CO)N1C[C@H](C)[C@H](CN(C)CC2CCCCC2)Oc2ccc(NC(=O)Nc3cccc4ccccc34)cc2CC1=O	61	0	-
C=CCNC(=O)[C@@H]1[C@H]2C(=O)O[C@H](c3ccccc3)[C@H](c3ccccc3)N2[C@H](c2ccccc2OCCO)[C@@]12C(=O)Nc1ccc(C#CC3(O)CCCCCC3)cc12	-	-	0
O=C(N/N=C/c1cccc(B(O)O)c1)c1ccccc1O	0	0	0
C[C@H]1CN([C@@H](C)CO)C(=O)Cc2cc(NC(=O)Nc3cccc4ccccc34)ccc2O[C@H]1CN(C)Cc1ccc(Oc2ccccc2)cc1	0	0	-
C[C@H](CO)N1C[C@H](C)[C@H](CN(C)S(=O)(=O)c2ccc(Cl)cc2)Oc2ccc(NC(=O)Nc3ccc(C(F)(F)F)cc3)cc2CC1=O	63	0	-
C[C@@H]1CCCCO[C@H](CN(C)C(=O)Nc2ccc(C(F)(F)F)cc2)[C@@H](C)CN([C@@H](C)CO)C(=O)c2cc(NC(=O)Nc3ccc(C(F)(F)F)cc3)ccc2O1	-	-	0
C[C@@H]1CN([C@@H](C)CO)C(=O)Cc2cc(NC(=O)Nc3ccc(C(F)(F)F)cc3)ccc2O[C@H]1CN(C)S(=O)(=O)c1ccc(Cl)cc1	-	-	0
SMILES	T cruzi intra	INS-1E rescue	A1 apoptosis 2
C[C@H]1CN([C@@H](C)CO)C(=O)Cc2cc(NC(=O)Nc3ccccc3)ccc2O[C@H]1CN(C)Cc1ccc(C(F)(F)F)cc1	67	0	-
C[C@H](CO)N1C[C@H](C)[C@H](CN(C)S(=O)(=O)c2ccc(C#N)cc2)Oc2ncc(C#Cc3ccc(C(F)(F)F)cc3)cc2C1=O	86.9	0	0
COc1ccc(CN(C)C[C@H]2Oc3ccc(NS(=O)(=O)c4ccc(C)cc4)cc3CC(=O)N([C@@H](C)CO)C[C@@H]2C)cc1	56	0	0
O=C(CCCCC(=O)N/N=C/c1ccoc1)NO	0	0	0
C[C@H](CO)N1C[C@H](C)[C@H](CN(C)C(=O)NC2CCCCC2)Oc2ncc(C#Cc3ccc(C(F)(F)F)cc3)cc2C1=O	88	0	-
C[C@H](CO)N1C[C@H](C)[C@H](CN(C)Cc2ccccc2)Oc2ccc(N(C)C)cc2C1=O	0	0	0
C[C@H](CO)N1C[C@H](C)[C@@H](CN(C)Cc2ccc(Oc3ccccc3)cc2)Oc2ccc(N(C)C)cc2C1=O	71	0	0

High-throughput results deposited in PubChem BioAssay by Broad Institute.
